# Laboratory results taken from ChEMBL document CHEMBL5131562, “1,3-Dioxane-Linked Novel Bacterial Topoisomerase Inhibitors: Expanding Structural Diversity and the Antibacterial Spectrum” (ACS Med Chem Lett, 2022).
# Columns and labels:
# Neisseria gonorrhoeae [1] = assay: Antimicrobial activity against wild type Neisseria gonorrhoeae ATCC 49226 incubated for 20 hrs by agar dilution method; format: functional
# [2] = Inhibition of Neisseria gonorrhoeae DNA topoisomerase 4 decatenation activity using kDNA as substrate incubated for 10 to 20 min by ethidium bromide/bromophenol blue staining based agarose gel electrophoresis analysis
# In short: (§1)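 The N. gonorrhoeae enzymes were assayed separately: supercoiling by DNA gyrase, and decatenation of kDNA by topoisomerase IV. Concentration–response data were collected over at least three independent experiments and summarized with standard deviation, and IC50 values were derived.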
# Neisseria gonorrhoeae [3] = assay: Antimicrobial activity against wild type Neisseria gonorrhoeae O strain incubated for 20 to 24 hrs by CLSI protocol based broth microdilution method; format: functional; details: time 20-24 hrs
# Neisseria gonorrhoeae [4] = assay: Antimicrobial activity against Neisseria gonorrhoeae M strain harbouring type 2 topoisomerase GyrA S91F,D95G mutant incubated for 20 hrs by agar dilution method; format: functional
# Neisseria gonorrhoeae [5] = assay: Antimicrobial activity against wild type Neisseria gonorrhoeae Y strain harbouring type 2 topoisomerase GyrA S91F, D95G and ParC S87R mutant incubated for 20 to 24 hrs by CLSI protocol based broth microdilution method; format: functional; details: time 20-24 hrs
# Neisseria gonorrhoeae [6] = assay: Antimicrobial activity against Neisseria gonorrhoeae L strain harbouring type 2 topoisomerase GyrA S91F,D95N and ParC D86N,S88P mutant incubated for 20 hrs by agar dilution method; format: functional
# Neisseria gonorrhoeae [7] = assay: Antimicrobial activity against wild type Neisseria gonorrhoeae P strain incubated for 20 to 24 hrs by CLSI protocol based broth microdilution method; format: functional; details: time 20-24 hrs
# Neisseria gonorrhoeae [8] = assay: Antimicrobial activity against Neisseria gonorrhoeae K strain harbouring type 2 topoisomerase GyrA S91F, D95N and ParC S87R, S88P mutant incubated for 20 to 24 hrs by CLSI protocol based broth microdilution method; format: functional; details: time 20-24 hrs
# Neisseria gonorrhoeae [9] = assay: Antimicrobial activity against wild type Neisseria gonorrhoeae F strain incubated for 20 to 24 hrs by CLSI protocol based broth microdilution method; format: functional; details: time 20-24 hrs
# Neisseria gonorrhoeae [10] = assay: Antimicrobial activity against Neisseria gonorrhoeae G strain harbouring type 2 topoisomerase GyrA S91F and ParE G410V mutant incubated for 20 to 24 hrs by CLSI protocol based broth microdilution method; format: functional; details: time 20-24 hrs
# [11] = Inhibition of Neisseria gonorrhoeae DNA gyrase supercoiling activity incubated for 25 min by ethidium bromide/bromophenol blue staining based agarose gel electrophoresis analysis; in short: as §1
# Neisseria gonorrhoeae [12] = assay: Antimicrobial activity against wild type Neisseria gonorrhoeae V strain harbouring type 2 topoisomerase GyrA S91F, D95G and ParC S87R mutant incubated for 20 to 24 hrs by CLSI protocol based broth microdilution method; format: functional; details: time 20-24 hrs
# Neisseria gonorrhoeae [13] = assay: Antimicrobial activity against wild type Neisseria gonorrhoeae ATCC 49226 incubated for 20 to 24 hrs by CLSI protocol based broth microdilution method; format: functional; details: time 20-24 hrs
# Neisseria gonorrhoeae [14] = assay: Antimicrobial activity against Neisseria gonorrhoeae G strain harbouring type 2 topoisomerase GyrA S91F and ParE G410V mutant incubated for 20 hrs by agar dilution method; format: functional
# Staphylococcus aureus [15] = assay: Antibacterial activity against Staphylococcus aureus 3527 by CLSI method; format: functional
# [16] = Cytotoxicity activity against human K/VP.5 cells assessed as inhibition of cellular growth; format: toxicity, cell-based
# In short: (§2)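 Human K562 leukemia cells were tested alongside K/VP.5, an etoposide-resistant clonal subline derived from them that has reduced levels of human topoisomerase IIα. Cell growth inhibition was expressed as an IC50.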
# Staphylococcus aureus [17] = assay: Antibacterial activity against cystic fibrosis isolate Staphylococcus aureus by CLSI method; format: functional
# Staphylococcus aureus [18] = assay: Antibacterial activity against Staphylococcus aureus ATCC 29213 by CLSI method; format: functional
# [19] = Metabolic stability in mouse liver microsomes assessed as half life; format: ADME, Microsome
# Staphylococcus aureus [20] = assay: Selectivity ratio of IC50 for inhibition of Staphylococcus aureus DNA topoisomerase 4 decatenation activity to IC50 for inhibition of Staphylococcus aureus DNA gyrase supercoiling activity
# Topoisomerase IV = Topoisomerase IV (Staphylococcus aureus, UniProt P0C1S7+P0C1U9); assay: Inhibition of Staphylococcus aureus DNA topoisomerase 4 decatenation activity using kDNA as substrate incubated for 10 to 20 min by ethidium bromide/bromophenol blue staining based agarose gel electrophoresis analysis; format: protein-complex assay
# Staphylococcus aureus [21] = assay: Antibacterial activity against methicillin-resistant Staphylococcus aureus USA300 by CLSI method; format: functional
# [22] = biological target: Voltage-gated inwardly rectifying potassium channel KCNH2 (Homo sapiens, UniProt Q12809); assay: Inhibition of hERG cardiac ion channel; format: toxicity
# In short: (§3)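 hERG channel inhibition was run by a contract lab. […] Determinations were made in duplicate or triplicate (n = 2 or 3).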
# DNA gyrase = DNA gyrase (Staphylococcus aureus, UniProt P0A0K8+P20831); assay: Inhibition of Staphylococcus aureus DNA gyrase supercoiling activity incubated for 25 min by ethidium bromide/bromophenol blue staining based agarose gel electrophoresis analysis; format: protein-complex assay
# hERG (KCNH2) = hERG (KCNH2) (Homo sapiens, UniProt Q12809); assay: Inhibition of hERG cardiac ion channel at 200 uM relative to control; format: toxicity; in short: as §3
# Staphylococcus aureus [23] = assay: Antibacterial activity against Staphylococcus aureus harbouring GyrA D83N mutant by CLSI method; format: functional
# [24] = Cytotoxicity activity against human K562 cells assessed as inhibition of cellular growth; format: toxicity, cell-based; in short: as §2
SMILES,MIC (Neisseria gonorrhoeae [3]),MIC (Neisseria gonorrhoeae [5]),MIC (Neisseria gonorrhoeae [7]),MIC (Neisseria gonorrhoeae [8]),MIC (Neisseria gonorrhoeae [9]),MIC (Neisseria gonorrhoeae [10]),MIC (Neisseria gonorrhoeae [12]),MIC (Neisseria gonorrhoeae [13]),MIC (Staphylococcus aureus [15]),IC50 [16],MIC (Staphylococcus aureus [17]),MIC (Staphylococcus aureus [18]),half-life [19],Ratio IC50 (Staphylococcus aureus [20]),IC50 (Topoisomerase IV),MIC (Staphylococcus aureus [21]),IC50 [22],IC50 (DNA gyrase),MIC (Staphylococcus aureus [23]),IC50 [24],further results
COc1ccc2ncc(F)c(C[C@H](O)[C@H]3OC[C@H](NCc4ccc5c(n4)NC(=O)CS5)CO3)c2n1,≤ 0.03 µg/mL,≤ 0.03 µg/mL,≤ 0.03 µg/mL,≤ 0.03 µg/mL,≤ 0.03 µg/mL,≤ 0.03 µg/mL,≤ 0.03 µg/mL,≤ 0.03 µg/mL,,,,,,,,,,,,,MIC (Neisseria gonorrhoeae [1]): 0.25 µg/mL; IC50 [2]: 3.6 µM; MIC (Neisseria gonorrhoeae [4]): 0.5 µg/mL; MIC (Neisseria gonorrhoeae [6]): 1 µg/mL; IC50 [11]: 0.39 µM; MIC (Neisseria gonorrhoeae [14]): 1 µg/mL
O=c1ccc2ccc(F)c3c2n1CC3C[C@H]1OC[C@H](NCc2cc3c(nn2)OCCO3)CO1 (some centres not stated),32 µg/mL,32 µg/mL,32 µg/mL,> 32 µg/mL,16 µg/mL,> 32 µg/mL,32 µg/mL,32 µg/mL,4 µg/mL,171 µM,1 µg/mL,2 µg/mL,1.7 h,2.8,9.7 µM,4 µg/mL,> 200 µM,3.5 µM,> 8 µg/mL,156 µM,inhibition at 200 µM (hERG (KCNH2)): 21%
O=c1ccc2ncc(F)c3c2n1CC3C[C@H]1OC[C@H](NCc2cc3c(nn2)OCCS3)CO1 (some centres not stated),32 µg/mL,8 µg/mL,32 µg/mL,32 µg/mL,8 µg/mL,> 32 µg/mL,4 µg/mL,32 µg/mL,4 µg/mL,197 µM,2 µg/mL,2 µg/mL,1.88 h,5.6,10 µM,4 µg/mL,> 200 µM,1.8 µM,> 8 µg/mL,98 µM,inhibition at 200 µM (hERG (KCNH2)): 23%
COc1ccc2ncc(F)c(C[C@H](O)[C@H]3OC[C@H](NC(=O)c4ccc5c(n4)NC(=O)CS5)CO3)c2n1,≤ 0.015 µg/mL,≤ 0.015 µg/mL,≤ 0.015 µg/mL,≤ 0.015 µg/mL,≤ 0.015 µg/mL,0.12 µg/mL,≤ 0.015 µg/mL,≤ 0.015 µg/mL,≤ 0.06 µg/mL,> 100 µM,≤ 0.06 µg/mL,0.06 µg/mL,0.0903 h,2.8,0.42 µM,≤ 0.06 µg/mL,> 100 µM,0.15 µM,0.25 µg/mL,7.5 µM,MIC (Neisseria gonorrhoeae [1]): 0.12 µg/mL; IC50 [2]: 27 µM; MIC (Neisseria gonorrhoeae [4]): 0.12 µg/mL; MIC (Neisseria gonorrhoeae [6]): 0.5 µg/mL; IC50 [11]: 0.64 µM; MIC (Neisseria gonorrhoeae [14]): 0.25 µg/mL
